Calls of active or inactive are those of the source. The calls are words filed in the database; no cut-off is given here.
Tests used:
[1] = Antiproliferative activity against human A2780/DX3 cells after 3 days by MTT assay; type: functional, cell-based; conditions: for IC50: Homo sapiens, A2780/DX3, 72 h
In short: (§1)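 Cells plated 6–8 h in 96-well plates. Compound alone, in duplicate at ≥5 concentrations (3-fold serial dilutions, top 100 μM), with final DMSO […] after predilution in FCS. After 3 days, MTT 4 h at 37 °C, formazan dissolved in DMSO, A540. IC50 taken from single dose–response curves; 3–4 experiments. A2780/DX3 kept doxorubicin-free 2–3 days beforehand.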

A2780 [2] = assay: Ratio of IC50 for human A2780/DX3 cells to IC50 for human A2780 cells assessed as mean resistance index; type: functional
In short: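 Doxorubicin alone tested by 3-day MTT assay in both lines (absorbance at 540 nm). IC50 from dose–response curves. Index is the mean IC50 in resistant cells divided by the mean IC50 in sensitive cells.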

A2780 [3] = assay: Antiproliferative activity against human A2780 cells after 3 days by MTT assay; type: functional, cell-based; conditions: for IC50: Homo sapiens, A2780, 72 h; in short: as §1
A2780 ADR [4] = assay: Reversal of P-gp 170-mediated multidrug resistance in human A2780/DX3 cells assessed as increase in intracellular doxorubicin accumulation at 5 times IC5 pretreated for 2 hrs before doxorubicin administration measured after 2 hrs by epifluorescent microscopic analysis; type: cell-based
In short: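 A2780/DX3 cells on chamber slides at 75–85% confluence, pretreated 2 h with compound at five times the concentration giving 5% growth inhibition. Doxorubicin 10 μM then added for 2 h. Cells washed in cold PBS, fixed in 3.7% paraformaldehyde/2% sucrose, mounted and imaged by epifluorescence at 20X. Untreated and compound-only controls included.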

A2780 ADR [5] = assay: Reversal of P-gp 170-mediated multidrug resistance in human A2780/DX3 cells assessed as reduction in doxorubicin IC50 at IC0 pretreated for 6 hrs before doxorubicin administration measured after 3 days by MTT assay; type: cell-based; design: scale not given: the % may be the effect or the level left
In short: (§2)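 A2780/DX3 cells went into medium holding the modulator at its MTT-derived 0% or 5% growth-inhibition concentration. Doxorubicin (30–0.048 μM serial dilutions, modulator kept constant) was added 6 h later. MTT (2 mg/mL) was added after 3 days for 4 h at 37 °C, formazan dissolved in DMSO, A540 read. IC50 came from dose–response curves, repeated 4–6 times. % reduction is versus doxorubicin alone in the same experiment. Kruskal–Wallis/Mann–Whitney tests.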

A2780 ADR [6] = assay: Reversal of P-gp 170-mediated multidrug resistance in human A2780/DX3 cells assessed as increase in intracellular doxorubicin accumulation at 5 times IC5 pretreated for 2 hrs before doxorubicin administration measured after 2 hrs by flow cytometry; type: cell-based
In short: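 A2780/DX3 cells (kept in 0.1 μM doxorubicin, drug withdrawn 2–3 days before use) seeded in flasks, grown 24 h to 75–85% confluence. Modulator given at five times the 5%-growth-inhibition concentration for 2 h, then 10 μM doxorubicin for 2 h more. Cells trypsinized, fixed in 3.7% paraformaldehyde/2% sucrose in PBS. Flow cytometry, 488 nm excitation, 575 nm bandpass. Read-out is MFI, with % increase taken from the MFI ratio to doxorubicin alone.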

[7] = Antiproliferative activity against human A2780/DX3 cells at 0.3 uM after 3 days by MTT assay; type: functional; conditions: A2780/DX3, 72 h
A2780 [8] = assay: Antiproliferative activity against human A2780 cells at 0.15 uM after 3 days by MTT assay; type: functional; conditions: A2780, 72 h
A2780 ADR [9] = assay: Reversal of P-gp 170-mediated multidrug resistance in human A2780/DX3 cells assessed as reduction in doxorubicin IC50 at IC5 pretreated for 6 hrs before doxorubicin administration measured after 3 days by MTT assay; type: cell-based; design: scale not given: the % may be the effect or the level left; in short: as §2
A2780 [10] = assay: Down regulation of P-gp 170 expression in human A2780 cells after 72 hrs by flow cytometry; type: functional, cell-based
In short: (§3)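 Cells exposed 72 h to compound at concentrations giving 5% or 0% growth inhibition. Then washed in PBS/2% FCS; 2.5 × 10^5 cells stained at 4 °C with anti-Pgp MM4.17 monoclonal, then FITC goat anti-mouse IgG, and analysed by flow cytometry.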

[11] = Down regulation of P-gp 170 expression in human A2780/DX3 cells after 72 hrs by flow cytometry; type: functional, cell-based; in short: as §3
A2780 [12] = assay: Antiproliferative activity against human A2780 cells at 2.9 uM after 3 days by MTT assay; type: functional; conditions: A2780, 72 h
[13] = Antiproliferative activity against human A2780/DX3 cells at 4.0 uM after 3 days by MTT assay; type: functional; conditions: A2780/DX3, 72 h
[14] = Antiproliferative activity against human A2780/DX3 cells at 1.23 uM after 3 days by MTT assay; type: functional; conditions: A2780/DX3, 72 h
A2780 [15] = assay: Antiproliferative activity against human A2780 cells at 1.3 uM after 3 days by MTT assay; type: functional; conditions: A2780, 72 h
[16] = Antiproliferative activity against human A2780/DX3 cells at 0.81 uM after 3 days by MTT assay; type: functional; conditions: A2780/DX3, 72 h
A2780 [17] = assay: Antiproliferative activity against human A2780 cells at 0.14 uM after 3 days by MTT assay; type: functional; conditions: A2780, 72 h
[18] = Antiproliferative activity against human A2780/DX3 cells at 2.40 uM after 3 days by MTT assay; type: functional; conditions: A2780/DX3, 72 h
A2780 [19] = assay: Antiproliferative activity against human A2780 cells at 2.20 uM after 3 days by MTT assay; type: functional; conditions: A2780, 72 h

Structure (SMILES)	IC50 [1] [µM]	IC50 (A2780 [3]) [µM]	Activity (A2780 ADR [5]) [%]	IC5 [1] [µM]	IC5 (A2780 [3]) [µM]	Activity (A2780 ADR [6]) [%]	Activity (A2780 ADR [9]) [%]	Activity (A2780 [10])	Activity [11]	other results
COc1cccc2c1C(=O)c1c(O)c3c(c(O)c1C2=O)C[C@@](O)(C(=O)CO)C[C@@H]3O[C@H]1C[C@H](N)[C@H](O)[C@H](C)O1 [DOXORUBICIN]	2.21	0.02								Ratio IC50 (A2780 [2]): 93; Activity_index (A2780 ADR [4]): Active
CC/C=C/COC1(c2ccc(Cl)cc2)SC=C(C)n2c1noc2=O (stereo not drawn)	88	55	2	2.5	1.26	< 48	-1			inhibition at 0.3 µM [7]: 0%; inhibition at 0.15 µM (A2780 [8]): 0%
CCCCCOC1(c2ccc(Cl)cc2)SC=C(C)n2c1noc2=O (stereo not drawn)	> 100	> 100	-39	19	7.8	248	-38	inactive	inactive	inhibition at 2.9 µM (A2780 [12]): 0%; inhibition at 4 µM [13]: 0%
CC/C=C/COC1(c2ccc(Br)cc2)SC=C(C)n2c1noc2=O (stereo not drawn)	111	59	-8	2.45	1.9	< 48	-23			inhibition at 1.23 µM [14]: 0%; inhibition at 1.3 µM (A2780 [15]): 0%
O=c1onc2n1C=CSC2(O)c1ccc(Cl)cc1 (stereo not drawn)	> 100	> 100	3	3.02	0.48	< 48	10			inhibition at 0.81 µM [16]: 0%; inhibition at 0.14 µM (A2780 [17]): 0%
CC/C=C\COC1(c2ccc(Cl)cc2)SC=C(C)n2c1noc2=O (stereo not drawn)	103	55	-9	20.7	3.5	429	-47	inactive	inactive	inhibition at 2.4 µM [18]: 0%; inhibition at 2.2 µM (A2780 [19]): 0%

Reference: ChEMBL document CHEMBL1139365, “Inhibition of MDR1 activity in vitro by a novel class of diltiazem analogues: toward new candidates” (J Med Chem, 2009)
